One data set deals with T1, human ERα LBD (Homo sapiens, UniProt P03372).
T1 sequence (P03372 311-547 limits assumed): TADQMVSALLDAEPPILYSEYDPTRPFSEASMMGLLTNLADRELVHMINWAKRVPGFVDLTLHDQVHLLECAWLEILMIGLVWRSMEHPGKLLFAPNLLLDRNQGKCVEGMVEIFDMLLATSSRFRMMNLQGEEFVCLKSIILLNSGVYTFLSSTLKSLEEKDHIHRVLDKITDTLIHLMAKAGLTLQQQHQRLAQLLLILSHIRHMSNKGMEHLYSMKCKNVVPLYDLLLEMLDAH
Nature of the data set: Competitive fluorescence polarization binding assay, ERα. Particulars: for RBA ERα: IC50 estradiol/IC50 compound × 100, estradiol = 100%; for α/β ratio: ratio of RBA ERα to RBA ERβ. In general terms: In fluorescence polarisation assays a small probe gives low polarisation when free and higher when bound to something large.

For the next data set, the target named is human ERβ LBD (Homo sapiens, UniProt Q92731). In words: Competitive fluorescence polarization binding assay, ERβ. The conditions noted are these: for RBA ERβ: IC50 estradiol/IC50 compound × 100, estradiol = 100%.
Sequence of human ERβ LBD (Q92731 264-498 limits assumed): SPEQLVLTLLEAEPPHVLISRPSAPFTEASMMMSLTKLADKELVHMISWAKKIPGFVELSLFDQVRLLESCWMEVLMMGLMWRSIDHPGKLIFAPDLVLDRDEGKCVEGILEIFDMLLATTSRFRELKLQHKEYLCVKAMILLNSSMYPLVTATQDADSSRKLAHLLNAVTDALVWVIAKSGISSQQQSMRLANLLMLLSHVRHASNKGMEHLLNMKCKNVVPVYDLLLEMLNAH
For another data set, the system named is MCF-7 cells. In words: Cell viability assay. The format is cell-based, human. The conditions noted are these: Homo sapiens, MCF7, 72 h, read-out: MCF-7 IC50.
In another data set the test system is T-47D cells. Nature of the data set: Cell viability assay. The format is cell-based, human. The conditions noted are these: Homo sapiens, T47D, 72 h, read-out: T-47D IC50.
The subject of the next data set is T-47D^D538G cells. Nature of the data set: Cell viability assay. The format is cell-based, human. Particulars: Homo sapiens, 72 h, read-out: T-47D^D538G IC50.
A further data set has as its system T-47D^Y537S cells. Nature of the data set: Cell viability assay. Particulars: Homo sapiens, 72 h, read-out: T-47D^Y537S IC50. The format is cell-based, human.
The test system of another data set is LCC-2 cells. Nature of the data set: Cell viability assay on tamoxifen-resistant LCC-2 cells. Particulars: Homo sapiens, LCC2, read-out: LCC-2 IC50. The format is cell-based.
The test system of a further data set is MCF-10A cells. The format is cell-based, human. The conditions noted are these: TI = IC50 MCF-10A / IC50 MCF-7.
Data set [1] deals with T2, ERα (Homo sapiens, UniProt P03372).
T2 sequence (P03372 1-595): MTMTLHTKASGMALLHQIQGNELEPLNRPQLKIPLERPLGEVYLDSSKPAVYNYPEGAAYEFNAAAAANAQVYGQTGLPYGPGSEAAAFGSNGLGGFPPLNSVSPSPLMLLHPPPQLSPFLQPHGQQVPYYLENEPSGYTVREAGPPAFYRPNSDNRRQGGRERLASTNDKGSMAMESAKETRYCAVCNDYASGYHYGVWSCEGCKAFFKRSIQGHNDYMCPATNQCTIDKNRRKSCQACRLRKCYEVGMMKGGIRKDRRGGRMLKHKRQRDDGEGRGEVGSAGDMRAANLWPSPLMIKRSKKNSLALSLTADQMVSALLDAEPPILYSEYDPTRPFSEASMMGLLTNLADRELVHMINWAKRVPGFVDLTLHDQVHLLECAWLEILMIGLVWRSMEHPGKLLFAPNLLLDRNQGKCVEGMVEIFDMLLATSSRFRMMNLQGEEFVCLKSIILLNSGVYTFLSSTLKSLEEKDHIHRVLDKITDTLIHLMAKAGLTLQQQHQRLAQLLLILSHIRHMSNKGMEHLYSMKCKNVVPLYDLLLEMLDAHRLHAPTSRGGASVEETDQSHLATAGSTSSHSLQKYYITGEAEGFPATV
Nature of the data set: cell-based. The format is cell-based. Particulars: for Agonist mode ERα Eff (%E2): control as 0%, 10 nmol/L E2 as 100%.

Another data set concerns the target ERβ (Homo sapiens, UniProt Q92731). Nature of the data set: ER transcriptional activity. The format is cell-based. Particulars: for Agonist mode ERβ Eff (%E2): control as 0%, 10 nmol/L E2 as 100%; for Antagonist mode ERβ Eff (%E2): with 10 nmol/L 17β-estradiol.
Data set [2] addresses T2, ERα. In words: Immunoblot analysis of ERα degradation in MCF-7 cells. The format is cell-based. Particulars: MCF-7 cells; for ERα degradation (immunoblot): 1 or 5 μmol/L. In general terms: In western blotting, separated proteins are transferred to a membrane and probed.
For another data set, the target named is T3, ERα C530S mutant (Homo sapiens, UniProt P03372, C530S).
T3 sequence (P03372 1-595 C530S): T2 sequence (P03372 1-595) with C530S
In words: Transcriptional activity. The conditions noted are these: HEK-293T^C530S cells, compared with wild type. The format is cell-based.

A further data set relates to MCF-7 tumor xenograft. Nature of the data set: MCF-7 tumor xenograft model in BALB/c nude mice. The format is in vivo. The conditions noted are these: 2 mg/kg ip every other day, Day 32. In short, it runs like this:
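Female BALB/c nude mice (15–18 g, 5 weeks old) received 1 × 10⁷ MCF-7 cells in 100 μL PBS into the right axillary mammary fat pad. Tumour volume (W² × L × 0.5) and body weight were measured every 2 days. Mice were sacrificed on Day 33. Tumours were assessed by IHC (Ki-67, ERα) and ERα Western blot.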

Data set [3] has as its system ERα. Nature of the data set: Immunoblot analysis of ERα degradation across ERα^WT and ERα^MUT BC cell lines. The format is cell-based, human. The conditions noted are these: 10 μmol/L MG-132 alone.

Positions count from the first letter of the chain named. Where two headings read alike, the source gives them in different places. Peptide text beside a SMILES is read from it. * marks the point of attachment. Cbz = O=C(OCc1ccccc1)*

Sequence of ERβ (Q92731 whole entry): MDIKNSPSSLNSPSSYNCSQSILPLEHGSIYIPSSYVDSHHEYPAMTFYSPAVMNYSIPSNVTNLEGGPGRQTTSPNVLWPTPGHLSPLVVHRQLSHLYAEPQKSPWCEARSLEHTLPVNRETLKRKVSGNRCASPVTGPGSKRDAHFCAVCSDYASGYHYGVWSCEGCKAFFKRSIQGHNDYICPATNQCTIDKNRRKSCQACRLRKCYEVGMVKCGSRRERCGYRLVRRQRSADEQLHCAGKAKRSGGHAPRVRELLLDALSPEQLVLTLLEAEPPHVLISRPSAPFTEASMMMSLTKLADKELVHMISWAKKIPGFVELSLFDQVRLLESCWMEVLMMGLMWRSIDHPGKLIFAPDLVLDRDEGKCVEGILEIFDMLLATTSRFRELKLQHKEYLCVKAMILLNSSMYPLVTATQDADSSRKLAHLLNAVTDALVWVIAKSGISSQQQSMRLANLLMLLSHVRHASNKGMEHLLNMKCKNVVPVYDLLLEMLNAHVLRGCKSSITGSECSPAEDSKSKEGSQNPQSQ

As for `COc1ccc(N(CC(F)(F)F)S(=O)(=O)C2CC3OC2C(c2ccc(O)cc2)=C3c2ccc(NC(=O)C=C(C)C)cc2)cc1` (stereo not drawn) [Compound 29f, N-(4-(3-(4-Hydroxyphenyl)-5-(N-(4-methoxyphenyl)-N-(2,2,2-trifluoroethyl)sulfamoyl)-7-oxabicyclo[2.2.1]hept-2-en-2-yl)phenyl)-3-methylbut-2-enamide], the “RBA ERα” value at human ERα LBD was found to be 14.48 ± 0.65%. Besides, the α/β ratio at human ERα LBD is on record as 8.83. The Ki (as a rule, a measure of affinity in units of concentration, obtained from inhibition or displacement) at human ERα LBD (read-out: Ki ERα) is 0.19 nM; at human ERβ LBD (read-out: Ki ERβ), 4.07 nM. For the same molecule, on human ERβ LBD, the “RBA ERβ” value was 1.64 ± 0.45%. The half-inhibitory concentration (IC50) – broadly, the point on the concentration scale where inhibition reaches its midpoint – with MCF-7 cells was 94 ± 1 nM; in the data set on T-47D cells, 8580 ± 360 nM; in the data set on T-47D^D538G cells it was 8530 ± 470 nM; with T-47D^Y537S cells, greater than 31000 nM; in the data set with LCC-2 cells it was 15100 ± 1370 nM; on ERα [1] (read-out: Antagonist mode ERα IC50, with 10 nmol/L 17β-estradiol), 210 nM. Besides, the “TI (therapeutic index)” value in the data set with MCF-10A cells was 54.89. Also, the “Agonist mode ERα Eff (%E2)” value at ERα [1] amounted to 65 ± 5 %E2. Moreover, the EC50 – broadly, the concentration needed to bring the measured effect to its halfway point – on ERα [1] (read-out: Agonist mode ERα EC50, HEK-293T luciferase) is 4910 nM. The “Antagonist mode ERα Eff (%E2)” value at ERα [1] (with 10 nmol/L 17β-estradiol) is 35 ± 2 %E2. The “Agonist mode ERβ Eff (%E2)” value at ERβ turned out to be 9 ± 2 %E2. For the same molecule, the “Antagonist mode ERβ Eff (%E2)” value at ERβ is recorded as 13 ± 1 %E2. The “ERα degradation (immunoblot) at 1 μmol/L” value on ERα [2] was “efficient ability to degrade ERα”. Besides, the “ERα degradation (immunoblot)” value at ERα [2] is “effective in inducing ERα degradation”.
For `CCN(c1ccc(O)cc1)S(=O)(=O)C1CC2OC1C(c1ccc(O)cc1)=C2c1ccc(NC(=O)C=C(C)C)cc1` (stereo not drawn) [Compound 29i, N-(4-(5-(N-Ethyl-N-(4-hydroxyphenyl)sulfamoyl)-3-(4-hydroxyphenyl)-7-oxabicyclo[2.2.1]hept-2-en-2-yl)phenyl)-3-methylbut-2-enamide], on human ERα LBD, the affinity corresponds to a Ki of 0.09 nM, the “RBA ERα” value was 29.85 ± 1.09% and the α/β ratio is 5.83. Moreover, at human ERβ LBD, the inhibition constant (Ki) was found to be 1.3 nM and the “RBA ERβ” value was determined as 5.12 ± 0.39%. Further, in the data set with MCF-7 cells, the IC50 was found to be 71 ± 27 nM. In addition, in the data set on T-47D cells, the IC50 was determined as 3490 ± 60 nM. Besides, in the data set on T-47D^D538G cells, the IC50 stood at 4250 ± 190 nM. Also, in the data set with T-47D^Y537S cells, the IC50 came out at 1890 ± 170 nM. In the data set with LCC-2 cells, the IC50 was determined as 4070 ± 130 nM. Further, the “TI (therapeutic index)” value in the data set on MCF-10A cells is given as 122.82. Also, at ERα [1], 66 nM corresponded to half-maximal inhibition (IC50) and the “Agonist mode ERα Eff (%E2)” value was determined as 15 ± 2 %E2. Also, on ERα [1] (with 10 nmol/L 17β-estradiol), the “Antagonist mode ERα Eff (%E2)” value is listed as 62 ± 5 %E2. Besides, on ERβ, 1020 nM corresponded to half-maximal inhibition (IC50), the “Agonist mode ERβ Eff (%E2)” value worked out at 34 ± 2 %E2 and the “Antagonist mode ERβ Eff (%E2)” value worked out at 78 ± 2 %E2. Besides, at ERα [2], the “ERα degradation (immunoblot) at 1 μmol/L” value was “efficient ability to degrade ERα” and the “ERα degradation (immunoblot)” value is on record as “effective in inducing ERα degradation”.
`C[C@]12CC[C@@H]3c4ccc(O)cc4C[C@@H](CCCCCCCCC[S+]([O-])CCCC(F)(F)C(F)(F)F)[C@H]3[C@@H]1CC[C@@H]2O` (stereo partly drawn) [Ful, Fulvestrant, reference compound]: the half-inhibitory concentration (IC50) in the data set with MCF-7 cells amounted to 140 ± 50 nM; in the data set on T-47D cells, 1760 ± 60 nM; with T-47D^D538G cells, 3920 ± 220 nM; in the data set on T-47D^Y537S cells, 2220 ± 170 nM; with LCC-2 cells, 11000 ± 450 nM. At ERα [1] (with 10 nmol/L 17β-estradiol), the “Antagonist mode ERα Eff (%E2)” value stood at 80 ± 2 %E2. In addition, the “Antagonist mode ERβ Eff (%E2)” value on ERβ is 73 ± 1 %E2. Moreover, the “Effect of C530S mutation on antagonistic activity” value on ERα C530S mutant was “unaffected by this mutation”. Further, in the data set with MCF-7 tumor xenograft, the “TGI (tumor growth inhibition)” value is on record as 79%.
Take `CC(C)C[C@@H](C=O)NC(=O)[C@H](CC(C)C)NC(=O)[C@H](CC(C)C)NC(=O)OCc1ccccc1` [MG-132, reference compound] (Cbz-Leu-Leu-Leu-aldehyde): the “Effect on ERα degradation, alone” value with ERα [3] is reported as “no effect on ERα degradation”.

The record behind these values is article PMC10692362 (Acta Pharmaceutica Sinica. B, 2023).
